Sampled rows, rich in hits. Any-hit rate of the full collection: about 1.8%.
Tb MetRS inh = T. brucei MetRS inhibitors, primary screen, biochemical, luminescence; 360,000 compounds, 0.4% hits; purified T. brucei MetRS, ATP depletion, Kinase-Glo luminescence; inhibition, % at 11.9 µM;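 active = inhibition above a per-plate cutoff of the control wells' mean inhibition plus 3 SD, cut at about 5.5% in these data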;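 also: 0% = DMSO wells median and 100% = median of wells with control inhibitor compound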
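Material – parasite MetRS enzyme · Medium – HEPES-MgCl2-KCl buffer plus DTT, spermine, BSA, pyrophosphatase · Reagent – ATP, methionine and E. coli bulk tRNA substrates · Times – 15 min enzyme-compound preincubation, 2 h reaction, 10 min detection, 25 °C · Measured by – luminescence of leftover ATP · Evaluation – percent inhibition relative to median high and low control wells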
Rin1 Abl inh = inhibitors of Rin1-Abl protein binding, primary screen, biochemical, TR-FRET. Tyrosine-protein kinase ABL1 (Homo sapiens) + Ras and Rab interactor 1 (Homo sapiens), …. inhibition, % at 7.35 µM. 360,000 compounds, 0.4% hits. AID 588664, 2011; in the data active = inhibition above about 5%, passing the limit was not always enough
Rev-erbA mod = modulators of Rev-erb alpha DNA binding, primary screen, biochemical, FITC-DNA, fluorescence polarization, uHTS; activity, % at 10 µM; 370,000 compounds, 0.79% hits; Rev-erbα–FITC-DNA binding, 90 min; Nuclear receptor subfamily 1 group D member 1 (Homo sapiens), P20393;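 active = activity above about 14%, limit read from the data; passing the limit was not always enough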;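 also: 0% = DMSO wells with 35 nM protein and 100% = DMSO wells with 750 nM protein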
PG9 binder = binders of HIV-1 gp120 antibody PG9, primary screen, biochemical, TR-FRET; 360,000 compounds, 0.43% hits; TR-FRET gp120-PG9 antibody binding; inhibition, % at 6.7 µM; in the data active = inhibition above about 8.5%
Rev-erbA confirm = modulators of Rev-erb alpha DNA binding, confirmation, biochemical, FITC-DNA, fluorescence polarization, single point; shares compounds with Rev-erbA mod; 90 min; AID 1259319, 2017; activation, % at 25 µM; 3,000 compounds, 61% hits;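 active = activation at or above a set limit, or at least 3 SD above the negative control mean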;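 also: 0% = 35 nM protein with DMSO and 100% = 750 nM protein high control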
RORg counter = modulation of RORgamma DNA binding, dose response, counter-screen for Rev-erb alpha modulator project, biochemical, fluorescence polarization, FITC-DNA. shares compounds with Rev-erbA mod. 910 compounds, 8% hits. purified RORgamma protein-FITC-DNA binding. IC50, µM;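 active = Compounds whose fitted half-maximal concentration for disrupting protein-DNA binding is below 10 micromolar; the record names Rev-erb in its text, so the target is in doubt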
The depositor's hits bear a star; i = inactive; · = no result shown.

SMILES	Tb MetRS inh	Rin1 Abl inh	Rev-erbA mod	PG9 binder	Rev-erbA confirm	others
c1ccc(-c2cccc3[nH]cc(-c4ccccc4)c23)cc1	·	·	-1	·	·
CCOC(=O)C1CCN(C(c2cc3ccc(C)c(C)c3[nH]c2=O)c2nnnn2C2CCCCC2)CC1 (configuration not stated)	0	7	69*	-2	97*
CCOC(=O)c1cc(-c2ccc(F)cc2)nc2c1c(=O)[nH]c(=O)n2Cc1ccccc1	-1	3	-9	0	·
CSc1ccccc1C(=O)OCC(=O)N1CCCCCC1	0	2	-8	1	·
COc1ccc(-n2c(SCC(=O)C(C)(C)C)nc3ccsc3c2=O)cc1	0	-4	21*	3	20*
CCN(CC(=O)Nc1cc(Cl)ccc1C)C(=O)c1ccc(N2CCCC2=O)cc1	0	2	·	·	·
Cc1cccc(CNC(=O)NC2CCCCN(Cc3cccc(Cl)c3)C2=O)c1 (configuration not stated)	·	·	2	·	·
CC(=O)Oc1c(/C=C(\C#N)C(N)=O)[nH]c2ccccc12	0	-13	55*	-43	66*	RORg counter=>40
Oc1ccccc1-c1nc(N2CCCC2)c2ccccc2n1	0	-2	134*	-2	69*	RORg counter=6.9*
COc1cc(CCC(=O)OCC(=O)NCC2CCCCC2)cc(OC)c1OC	0	0	16*	-1	3
Nc1[nH]c(C(=O)c2ccc(Br)cc2)c(-c2ccc3ccccc3c2)c1C(=O)NCCc1c[nH]c2ccccc12	·	·	4	0	·
CC1(C)Cc2c(sc3c2c(N)nc(=S)n3Cc2ccc(Br)cc2)CO1	-1	0	135*	-2	95*	RORg counter=>40
CCOC(=O)c1cc(-c2ccccc2)sc1NC(=S)Nc1cccc(C)n1	0	3	26*	2	1
CCOc1ccc(CCNC(=O)COC(=O)c2ccc(S(C)(=O)=O)cc2)cc1OCC	0	2	17*	-2	3
COc1ccc(-c2cc3c(=O)n(CC(=O)NCc4ccc(Cl)cc4)ncn3n2)cc1	0	1	21*	0	5
Cc1ccc2[nH]c(=O)c(C(c3nnnn3C(C)(C)C)N(Cc3ccco3)CC3CCCO3)cc2c1 (configuration not stated)	1	-4	-2	0	·
O=C(NCc1ccccc1Cl)c1cccc2c1C(=O)c1ccc(-c3ccc(OC(F)(F)F)cc3)cc1S2(=O)=O	0	4	·	·	·
CC(=O)Nc1sc(C)c(C)c1C(=O)OCC(=O)N(Cc1ccccc1)C(C)C	0	0	42*	-2	32*	RORg counter=>40
Cc1cc(C(C)c2ccccc2)c(O)c(CN2CCOCC2)c1C (configuration not stated)	1	3	33*	0	43*	RORg counter=>40
CC1CCCN(c2ccc([N+](=O)[O-])s2)C1 (configuration not stated)	0	-19	31*	-4	15
O=C(CNC(=O)c1ccc(Br)o1)NCc1cccc(Cl)c1	2	1	-5	-1	·
CC(C)NC(=O)CSc1nc(-c2cccs2)cc(-c2ccccc2)c1C#N	0	1	60*	0	47*	RORg counter=>40
O=[N+]([O-])c1ccc(N2CCN(Cc3ccccc3)CC2)s1	-1	-13	19	-2	·
CSc1nc2cc(C)nn2c(-c2ccc(C(C)(C)C)cc2)c1C#N	0	1	44*	-2	12
COc1ccc2c(c1)c(=O)c(C(=O)O)c(-c1ccc3c(c1)OCO3)n2C	-1	-3	3	-3	·
SMILES	Tb MetRS inh	Rin1 Abl inh	Rev-erbA mod	PG9 binder	Rev-erbA confirm	others
Cc1cc(C(=O)N2CCc3c([nH]c4ccccc34)C2c2cccc(Cl)c2)nn1C (configuration not stated)	1	-2	5	-1	·
Cc1csc(=O)n1CCC(=O)OCC(=O)Nc1ccc(S(N)(=O)=O)cc1	0	-1	-8	-2	·
COCCCNC(=O)c1nnn2c1nc(N)c1cc(Cl)ccc12	·	·	-8	0	·
O=S(=O)(c1ccc2nc(N3CCN(c4ccccc4F)CC3)ccc2c1)N1CCCCC1	0	-4	41*	0	31*	RORg counter=>40
CCCn1c(NC(=O)c2ccc(C)cc2)nc2ccccc21	-1	1	-2	4	·
COc1cccc(-c2cc(=O)c3cc(NC(=O)c4ccccc4)ccc3[nH]2)c1	0	-6	26*	-14	10
Cn1c(SC2CCCC2)nnc1-c1ccco1	·	·	-2	·	·
CCc1cccc(CC)c1N1C(=O)CSCC1=O	0	-2	-5	-2	·
CC(C)Nc1nc(-c2ccccn2)nc(-c2ccccc2)c1C#N	-1	3	8	-1	·
CCC(=O)c1cn(CC(=O)Nc2cccc(OC)c2)c2ccccc12	3	2	26*	-1	18
Cc1ccccc1NC(=O)COc1ccccc1C	-1	-2	2	-1	·
CCN(CC)C(=O)c1nc[nH]c1C(=O)N(CC)CC	0	-1	1	-1	·
CCCNC(=O)/C(C#N)=C1\N=C(NC(=O)c2cccs2)c2ccccc21	-1	2	30*	-2	21*
CCNC(=S)N1CCCC(c2nc3ccc(C)cc3[nH]2)C1 (configuration not stated)	0	3	-3	-1	·
CN1C(=O)c2cc(NC(=O)Nc3ccccc3)ccc2OC[C@H]2O[C@@H](CC(=O)NCc3ccc(-c4ccccc4)cc3)CC[C@@H]21	·	·	21	·	·
O=C(Nc1ccc(O)c(-c2nc3ccccc3s2)c1)c1cccs1	-1	-62	360*	36*	703*	RORg counter=i
CN(CC(=O)Nc1cccc(F)c1)C(=O)CCc1nc2sc3c(c2c(=O)[nH]1)CCCC3	-1	-2	20*	2	7
Cc1csc(-c2nc3ccccc3n2C(C(=O)NC(C)(C)C)c2cc3ccccc3o2)c1 (configuration not stated)	0	·	3	2	·
COCCN(Cc1cc2cc(C)ccc2n2nnnc12)C(=S)Nc1ccc(C)cc1	-1	-2	104*	2	49*	RORg counter=>40
CCOc1ccc2nc(SCC(=O)N3c4ccccc4Sc4ccccc43)sc2c1	-1	3	0	-2	·
COc1ccc(S(=O)(=O)NC(C)C(=O)NCc2cccnc2)cc1Cl (configuration not stated)	0	-1	-7	-1	·
CC(=O)O[C@H]1[C@H](OC(C)=O)C[C@]2(OC(C)=O)C[C@H]1OC2=O	·	·	-3	·	·
CCN(CC)c1ccc2cc(C(C)=O)c(=O)oc2c1	0	-43	36*	-5	9

Bioassay records as filed in PubChem BioAssay.
